Activity calls are given as the source filed them. No cut-off for these calls is given here.
Tested on: HeLa
Test: Induction of senescence in human HeLa cells at 4 uM after 72 hrs by X-gal staining-based beta-galactosidase assay
Type: functional, cell-based
Settings: not given
How it was run: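 HeLa cells in chamber slides were treated at 4 μM for 72 h. They were fixed in 3% paraformaldehyde and then in methanol at 4 °C. Staining used X-gal in sodium phosphate buffer with ferro/ferricyanide, 1 mM MgCl₂ and citric acid for 24 h. Senescent cells were scored by microscopy as enlarged, flattened and blue.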

Row | Compound | Activity
1 | COc1cccc2c1C(=O)c1c(O)c3c(c(O)c1C2=O)C[C@@](O)(C(=O)CO)C[C@@H]3O[C@H]1C[C@H](N)[C@H](O)[C@H](C)O1 | Active

Tested on: K562
Test: Cytotoxicity against human K562 cells after 72 hrs by MTT assay
Type: functional, cell-based
Settings: K562, 72 h
How it was run: (§1)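 Cells were seeded at 1×10⁴ per well and preincubated 18 h at 37 °C, 5% CO₂. They were then exposed to 1–256 μM for 72 h with DMSO ≤0.25%. MTT was added for 2 h and formazan was solubilized in extraction buffer before reading OD at 570 nm. IC50 is mean ± SD of three independent experiments. HEK is the normal-cell line; cancer lines were grown in DMEM with 10% serum.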

Row | Compound | IC50
2 | COc1cc2nc(C)n(-c3ccccc3Cn3cc(-c4ccccc4)nn3)c(=O)c2cc1OC | 25.6 µM
3 | CCCCCCc1cn(Cc2ccccc2-n2c(C)nc3cc(OC)c(OC)cc3c2=O)nn1 | 24 µM
4 | COc1cc2nc(C)n(-c3ccccc3Cn3cc(CO)nn3)c(=O)c2cc1OC | 28 µM
5 | COc1ccc(-c2cn(Cc3ccccc3-n3c(C)nc4cc(OC)c(OC)cc4c3=O)nn2)cc1 | 22.4 µM
6 | COc1ccc2cc(-c3cn(Cc4ccccc4-n4c(C)nc5cc(OC)c(OC)cc5c4=O)nn3)ccc2c1 | 28 µM

Tested on: HeLa
Test: Cytotoxicity against human HeLa cells after 72 hrs by MTT assay
Type: functional, cell-based
Settings: not given
How it was run: as §1

Row | Compound | IC50
7 | COc1cc2nc(C)n(-c3ccccc3Cn3cc(-c4ccccc4)nn3)c(=O)c2cc1OC | 13.7 µM
8 | CCCCCCc1cn(Cc2ccccc2-n2c(C)nc3cc(OC)c(OC)cc3c2=O)nn1 | 14.6 µM
9 | COc1cc2nc(C)n(-c3ccccc3Cn3cc(CO)nn3)c(=O)c2cc1OC | 11.9 µM
10 | COc1ccc(-c2cn(Cc3ccccc3-n3c(C)nc4cc(OC)c(OC)cc4c3=O)nn2)cc1 | 11.9 µM
11 | COc1ccc2cc(-c3cn(Cc4ccccc4-n4c(C)nc5cc(OC)c(OC)cc5c4=O)nn3)ccc2c1 | 14.6 µM

Tested on: HeLa
Test: Downregulation of EZH2 mRNA expression in human HeLa cells at 4 uM after 48 hrs by RT-PCR analysis
Type: functional, cell-based
Settings: not given
How it was run: (§2)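 HeLa cells were treated at 4 μM for 48 h before RNA isolation. cDNA was amplified by RT-PCR with gene-specific primers, using GAPDH as loading control. Products were run on 1% agarose gel with ethidium bromide, and band intensity was quantified by densitometry.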

Row | Compound | Activity
12 | COc1cccc2c1C(=O)c1c(O)c3c(c(O)c1C2=O)C[C@@](O)(C(=O)CO)C[C@@H]3O[C@H]1C[C@H](N)[C@H](O)[C@H](C)O1 | Active

Tested on: HeLa
Test: Downregulation of HDAC-5 mRNA expression in human HeLa cells at 4 uM after 48 hrs by RT-PCR analysis
Type: functional, cell-based
Settings: not given
How it was run: as §2

Row | Compound | Activity
13 | COc1cccc2c1C(=O)c1c(O)c3c(c(O)c1C2=O)C[C@@](O)(C(=O)CO)C[C@@H]3O[C@H]1C[C@H](N)[C@H](O)[C@H](C)O1 | Active

Tested on: HeLa
Test: Change in HDAC-6 mRNA expression in human HeLa cells at 4 uM after 48 hrs by RT-PCR analysis
Type: functional, cell-based
Settings: not given
How it was run: as §2

Row | Compound | Activity
14 | COc1cccc2c1C(=O)c1c(O)c3c(c(O)c1C2=O)C[C@@](O)(C(=O)CO)C[C@@H]3O[C@H]1C[C@H](N)[C@H](O)[C@H](C)O1 | inactive

Tested on: HeLa
Test: Upregulation of p53 mRNA expression in human HeLa cells at 4 uM after 48 hrs by RT-PCR analysis
Type: functional, cell-based
Settings: not given
How it was run: as §2

Row | Compound | Activity
15 | COc1cccc2c1C(=O)c1c(O)c3c(c(O)c1C2=O)C[C@@](O)(C(=O)CO)C[C@@H]3O[C@H]1C[C@H](N)[C@H](O)[C@H](C)O1 | Active

Tested on: HeLa
Test: Change in HDAC-7 mRNA expression in human HeLa cells at 4 uM after 48 hrs by RT-PCR analysis
Type: functional, cell-based
Settings: not given
How it was run: as §2

Row | Compound | Activity
16 | COc1cccc2c1C(=O)c1c(O)c3c(c(O)c1C2=O)C[C@@](O)(C(=O)CO)C[C@@H]3O[C@H]1C[C@H](N)[C@H](O)[C@H](C)O1 | inactive

Tested on: HeLa
Test: Induction of human p16 promoter activity transfected in human HeLa cells at 4 uM after 48 hrs by luciferase-based luminescence assay
Type: cell-based
Settings: not given
How it was run: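 A 1.4 kb human p16 promoter in pGL3-basic luciferase vector was co-transfected into HeLa with a β-gal plasmid. Cells were then treated at 4 μM for 48 h. Lysate luciferase luminescence was normalized to β-galactosidase as internal control.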

Row | Compound | Activity
17 | COc1cccc2c1C(=O)c1c(O)c3c(c(O)c1C2=O)C[C@@](O)(C(=O)CO)C[C@@H]3O[C@H]1C[C@H](N)[C@H](O)[C@H](C)O1 | Active

Tested on: not listed separately
Test: Cytotoxicity against HEK cells after 72 hrs by MTT assay
Type: cell-based
Settings: Homo sapiens, HEK293, 72 h
How it was run: as §1

Row | Compound | IC50
18 | COc1cc2nc(C)n(-c3ccccc3Cn3cc(-c4ccccc4)nn3)c(=O)c2cc1OC | 64 µM
19 | CCCCCCc1cn(Cc2ccccc2-n2c(C)nc3cc(OC)c(OC)cc3c2=O)nn1 | 53 µM
20 | COc1cc2nc(C)n(-c3ccccc3Cn3cc(CO)nn3)c(=O)c2cc1OC | 110 µM
21 | COc1ccc(-c2cn(Cc3ccccc3-n3c(C)nc4cc(OC)c(OC)cc4c3=O)nn2)cc1 | 72 µM
22 | COc1ccc2cc(-c3cn(Cc4ccccc4-n4c(C)nc5cc(OC)c(OC)cc5c4=O)nn3)ccc2c1 | 68 µM

Tested on: HEK293
Test: Selectivity index, ratio of IC50 for HEK cells to IC50 for human K562 cells
Type: functional
Settings: not given
How it was run: (§3)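 Selectivity index is IC50 in normal HEK cells divided by IC50 in the cancer cell line.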

Row | Compound | Ratio IC50
23 | COc1cc2nc(C)n(-c3ccccc3Cn3cc(-c4ccccc4)nn3)c(=O)c2cc1OC | 2.5
24 | CCCCCCc1cn(Cc2ccccc2-n2c(C)nc3cc(OC)c(OC)cc3c2=O)nn1 | 2.2
25 | COc1cc2nc(C)n(-c3ccccc3Cn3cc(CO)nn3)c(=O)c2cc1OC | 3.92
26 | COc1ccc(-c2cn(Cc3ccccc3-n3c(C)nc4cc(OC)c(OC)cc4c3=O)nn2)cc1 | 3.2
27 | COc1ccc2cc(-c3cn(Cc4ccccc4-n4c(C)nc5cc(OC)c(OC)cc5c4=O)nn3)ccc2c1 | 2.42

Tested on: HeLa
Test: Downregulation of HDAC-2 mRNA expression in human HeLa cells at 4 uM after 48 hrs by RT-PCR analysis
Type: functional, cell-based
Settings: not given
How it was run: as §2

Row | Compound | Activity
28 | COc1cccc2c1C(=O)c1c(O)c3c(c(O)c1C2=O)C[C@@](O)(C(=O)CO)C[C@@H]3O[C@H]1C[C@H](N)[C@H](O)[C@H](C)O1 | Active

Tested on: HeLa
Test: Upregulation of p21 mRNA expression in human HeLa cells at 4 uM after 48 hrs by RT-PCR analysis
Type: functional, cell-based
Settings: not given
How it was run: as §2

Row | Compound | Activity
29 | COc1cccc2c1C(=O)c1c(O)c3c(c(O)c1C2=O)C[C@@](O)(C(=O)CO)C[C@@H]3O[C@H]1C[C@H](N)[C@H](O)[C@H](C)O1 | Active

Tested on: HeLa
Test: Selectivity index, ratio of IC50 for HEK cells to IC50 for human HeLa cells
Type: functional
Settings: not given
How it was run: as §3

Row | Compound | Ratio IC50
30 | COc1cc2nc(C)n(-c3ccccc3Cn3cc(-c4ccccc4)nn3)c(=O)c2cc1OC | 4.66
31 | CCCCCCc1cn(Cc2ccccc2-n2c(C)nc3cc(OC)c(OC)cc3c2=O)nn1 | 3.62
32 | COc1cc2nc(C)n(-c3ccccc3Cn3cc(CO)nn3)c(=O)c2cc1OC | 9.25
33 | COc1ccc(-c2cn(Cc3ccccc3-n3c(C)nc4cc(OC)c(OC)cc4c3=O)nn2)cc1 | 6.06
34 | COc1ccc2cc(-c3cn(Cc4ccccc4-n4c(C)nc5cc(OC)c(OC)cc5c4=O)nn3)ccc2c1 | 4.65

Tested on: HeLa
Test: Downregulation of HDAC-1 mRNA expression in human HeLa cells at 4 uM after 48 hrs by RT-PCR analysis
Type: functional, cell-based
Settings: not given
How it was run: as §2

Row | Compound | Activity
35 | COc1cccc2c1C(=O)c1c(O)c3c(c(O)c1C2=O)C[C@@](O)(C(=O)CO)C[C@@H]3O[C@H]1C[C@H](N)[C@H](O)[C@H](C)O1 | Active

Tested on: HEK293
Test: Selectivity index, ratio of IC50 for HEK cells to IC50 for human MCF7 cells
Type: functional
Settings: not given
How it was run: as §3

Row | Compound | Ratio IC50
36 | COc1cc2nc(C)n(-c3ccccc3Cn3cc(-c4ccccc4)nn3)c(=O)c2cc1OC | 6.96
37 | CCCCCCc1cn(Cc2ccccc2-n2c(C)nc3cc(OC)c(OC)cc3c2=O)nn1 | 2.98
38 | COc1cc2nc(C)n(-c3ccccc3Cn3cc(CO)nn3)c(=O)c2cc1OC | 6.94
39 | COc1ccc(-c2cn(Cc3ccccc3-n3c(C)nc4cc(OC)c(OC)cc4c3=O)nn2)cc1 | 5.15
40 | COc1ccc2cc(-c3cn(Cc4ccccc4-n4c(C)nc5cc(OC)c(OC)cc5c4=O)nn3)ccc2c1 | 3.74

Tested on: MCF7
Test: Cytotoxicity against human MCF7 cells after 72 hrs by MTT assay
Type: functional, cell-based
Settings: MCF7, 72 h
How it was run: as §1

Row | Compound | IC50
41 | COc1cc2nc(C)n(-c3ccccc3Cn3cc(-c4ccccc4)nn3)c(=O)c2cc1OC | 9.19 µM
42 | CCCCCCc1cn(Cc2ccccc2-n2c(C)nc3cc(OC)c(OC)cc3c2=O)nn1 | 17.7 µM
43 | COc1cc2nc(C)n(-c3ccccc3Cn3cc(CO)nn3)c(=O)c2cc1OC | 15.8 µM
44 | COc1ccc(-c2cn(Cc3ccccc3-n3c(C)nc4cc(OC)c(OC)cc4c3=O)nn2)cc1 | 14 µM
45 | COc1ccc2cc(-c3cn(Cc4ccccc4-n4c(C)nc5cc(OC)c(OC)cc5c4=O)nn3)ccc2c1 | 18.2 µM
